Experiments:
[1] = molecular target: T1, GABA A receptor alpha-3/beta-2/gamma-2 (Homo sapiens, UniProt P18507+P34903+P47870); experiment: Antagonist activity at human alpha3beta2gamma2 GABAA receptor expressed in HEK293 cells by FMP assay; type: cell-based
T1 sequence (P47870 whole entry): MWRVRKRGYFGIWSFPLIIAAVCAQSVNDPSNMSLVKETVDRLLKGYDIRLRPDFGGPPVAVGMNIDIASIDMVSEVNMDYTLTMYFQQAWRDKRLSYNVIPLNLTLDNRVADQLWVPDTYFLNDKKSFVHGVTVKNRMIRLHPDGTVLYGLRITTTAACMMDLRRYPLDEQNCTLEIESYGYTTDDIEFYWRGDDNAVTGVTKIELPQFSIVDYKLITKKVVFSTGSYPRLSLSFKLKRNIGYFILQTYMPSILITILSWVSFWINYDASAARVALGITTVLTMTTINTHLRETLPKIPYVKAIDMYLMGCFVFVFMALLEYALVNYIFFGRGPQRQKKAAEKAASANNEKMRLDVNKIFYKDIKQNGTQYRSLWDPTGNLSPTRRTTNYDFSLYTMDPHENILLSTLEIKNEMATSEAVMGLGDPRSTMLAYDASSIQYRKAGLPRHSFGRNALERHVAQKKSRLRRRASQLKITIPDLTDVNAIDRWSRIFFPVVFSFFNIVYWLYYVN
T1 sequence (P18507 whole entry): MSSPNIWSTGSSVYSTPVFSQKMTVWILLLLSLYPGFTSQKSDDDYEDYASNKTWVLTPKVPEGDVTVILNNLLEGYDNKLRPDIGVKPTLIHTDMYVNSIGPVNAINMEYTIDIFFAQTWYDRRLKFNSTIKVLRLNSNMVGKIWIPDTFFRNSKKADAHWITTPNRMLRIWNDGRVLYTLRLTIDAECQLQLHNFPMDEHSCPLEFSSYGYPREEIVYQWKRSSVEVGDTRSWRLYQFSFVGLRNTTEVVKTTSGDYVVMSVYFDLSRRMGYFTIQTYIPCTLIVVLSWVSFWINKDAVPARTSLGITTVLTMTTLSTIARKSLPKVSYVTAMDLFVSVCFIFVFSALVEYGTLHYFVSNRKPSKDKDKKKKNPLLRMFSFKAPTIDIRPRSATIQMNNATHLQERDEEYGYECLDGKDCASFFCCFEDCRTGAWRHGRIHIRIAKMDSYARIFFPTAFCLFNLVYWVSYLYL
T1 sequence (P34903 whole entry): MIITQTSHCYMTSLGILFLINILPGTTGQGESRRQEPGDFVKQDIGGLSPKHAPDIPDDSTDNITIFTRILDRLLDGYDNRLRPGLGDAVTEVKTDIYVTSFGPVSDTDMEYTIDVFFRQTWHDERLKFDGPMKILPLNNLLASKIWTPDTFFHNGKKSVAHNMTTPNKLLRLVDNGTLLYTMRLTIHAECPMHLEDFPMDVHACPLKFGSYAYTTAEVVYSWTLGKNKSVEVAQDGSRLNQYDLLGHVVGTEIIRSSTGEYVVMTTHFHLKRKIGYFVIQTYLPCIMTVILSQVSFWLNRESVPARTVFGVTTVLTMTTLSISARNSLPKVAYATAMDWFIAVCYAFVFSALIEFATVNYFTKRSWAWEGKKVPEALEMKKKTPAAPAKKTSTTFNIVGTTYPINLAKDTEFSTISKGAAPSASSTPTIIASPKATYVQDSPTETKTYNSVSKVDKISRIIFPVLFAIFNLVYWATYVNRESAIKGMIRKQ
Outline: (§1)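 Human αβγ2 receptors in HEK293 cells: α1β2γ2 stably expressed, other αβγ2 subtypes transiently transfected into HEK293 Flp-In background cells (α:β:γ 1:1:2). FLIPR membrane potential assay with ΔRFU baseline to peak/plateau and GABA EC80 as agonist. IC50 from a four-parameter fit, at least three independent experiments.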

[2] = molecular target: T2, GABA A receptor alpha-2/beta-2/gamma-2 (Homo sapiens, UniProt P18507+P47869+P47870); experiment: Antagonist activity at human alpha2beta2gamma2 GABAA receptor expressed in HEK293 cells by FMP assay; type: cell-based; outline: as §1
T2 sequence (P47870 whole entry): T1 sequence (P47870 whole entry)
T2 sequence (P18507 whole entry): T1 sequence (P18507 whole entry)
T2 sequence (P47869 whole entry): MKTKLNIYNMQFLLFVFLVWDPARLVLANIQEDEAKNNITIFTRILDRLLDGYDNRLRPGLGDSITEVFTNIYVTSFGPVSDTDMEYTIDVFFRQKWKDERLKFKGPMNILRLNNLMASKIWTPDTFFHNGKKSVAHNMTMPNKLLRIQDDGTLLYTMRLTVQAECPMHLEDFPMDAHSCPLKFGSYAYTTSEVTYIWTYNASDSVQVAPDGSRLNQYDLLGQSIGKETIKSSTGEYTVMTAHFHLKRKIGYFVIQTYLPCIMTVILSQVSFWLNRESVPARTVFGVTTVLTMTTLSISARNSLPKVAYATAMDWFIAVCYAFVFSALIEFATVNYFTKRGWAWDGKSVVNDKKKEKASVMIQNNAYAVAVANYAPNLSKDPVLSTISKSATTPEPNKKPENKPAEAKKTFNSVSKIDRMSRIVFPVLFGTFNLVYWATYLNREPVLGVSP

[3] = molecular target: Gamma-aminobutyric acid receptor subunit alpha-4/beta-1/delta (Homo sapiens, UniProt O14764+P18505+P48169); experiment: Antagonist activity at human alpha4beta1delta GABAA receptor expressed in HEK293 Flp-In cells by FMP assay; type: cell-based, Flp-In-293
Chain of Gamma-aminobutyric acid receptor subunit alpha-4/beta-1/delta (P48169 whole entry): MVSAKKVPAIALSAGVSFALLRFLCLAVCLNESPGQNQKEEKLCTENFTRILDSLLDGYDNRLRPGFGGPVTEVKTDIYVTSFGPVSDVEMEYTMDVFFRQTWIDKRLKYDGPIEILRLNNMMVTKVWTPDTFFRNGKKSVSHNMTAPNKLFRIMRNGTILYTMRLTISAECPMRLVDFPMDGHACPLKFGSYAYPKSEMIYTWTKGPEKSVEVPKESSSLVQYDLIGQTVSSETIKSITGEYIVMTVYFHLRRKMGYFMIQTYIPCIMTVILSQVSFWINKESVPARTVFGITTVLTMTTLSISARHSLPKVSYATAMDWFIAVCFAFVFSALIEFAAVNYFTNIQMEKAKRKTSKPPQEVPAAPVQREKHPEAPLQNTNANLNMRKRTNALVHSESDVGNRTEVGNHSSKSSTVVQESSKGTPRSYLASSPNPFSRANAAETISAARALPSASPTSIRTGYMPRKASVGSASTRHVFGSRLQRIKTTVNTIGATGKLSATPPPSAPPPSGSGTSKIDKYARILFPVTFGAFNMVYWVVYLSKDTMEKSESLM
Chain of Gamma-aminobutyric acid receptor subunit alpha-4/beta-1/delta (O14764 whole entry): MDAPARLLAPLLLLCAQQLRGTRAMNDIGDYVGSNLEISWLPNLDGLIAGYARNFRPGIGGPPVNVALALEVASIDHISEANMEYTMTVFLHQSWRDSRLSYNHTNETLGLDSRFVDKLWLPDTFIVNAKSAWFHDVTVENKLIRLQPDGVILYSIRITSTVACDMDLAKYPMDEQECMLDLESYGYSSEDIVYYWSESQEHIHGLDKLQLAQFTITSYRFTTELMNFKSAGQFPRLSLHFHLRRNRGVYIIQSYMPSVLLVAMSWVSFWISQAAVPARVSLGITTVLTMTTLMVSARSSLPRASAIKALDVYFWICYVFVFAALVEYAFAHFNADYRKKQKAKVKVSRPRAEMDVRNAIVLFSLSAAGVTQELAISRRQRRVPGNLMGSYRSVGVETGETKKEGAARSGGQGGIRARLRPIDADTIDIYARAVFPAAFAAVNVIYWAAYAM
Chain of Gamma-aminobutyric acid receptor subunit alpha-4/beta-1/delta (P18505 whole entry): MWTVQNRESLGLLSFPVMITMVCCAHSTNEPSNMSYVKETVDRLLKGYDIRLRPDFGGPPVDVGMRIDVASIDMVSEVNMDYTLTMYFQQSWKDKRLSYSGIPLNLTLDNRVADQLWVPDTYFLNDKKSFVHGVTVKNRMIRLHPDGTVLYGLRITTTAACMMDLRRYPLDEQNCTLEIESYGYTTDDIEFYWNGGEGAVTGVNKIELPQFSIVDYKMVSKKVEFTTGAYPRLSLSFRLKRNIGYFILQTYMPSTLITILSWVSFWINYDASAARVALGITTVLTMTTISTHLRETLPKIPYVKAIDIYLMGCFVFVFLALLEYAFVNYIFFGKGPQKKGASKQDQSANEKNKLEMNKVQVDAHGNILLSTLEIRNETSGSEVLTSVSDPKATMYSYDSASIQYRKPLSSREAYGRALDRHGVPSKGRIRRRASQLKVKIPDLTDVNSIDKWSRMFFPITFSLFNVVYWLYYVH
Outline: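 HEK293 Flp-In cells stably expressing human δ subunit, transiently transfected with human α and β subunits (1:1) to form αβδ receptors. Read-out is the FLIPR membrane potential dye ΔRFU, baseline to peak/plateau, with GABA EC80 as agonist. Four-parameter fit of concentration–inhibition curves gives IC50, from at least three independent experiments.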

[4] = system: GABAA receptor α4β2δ (human); experiment: Antagonist activity at recombinant human alpha4beta2delta GABAA receptor expressed in HEK293 Flp-In cells by FMP assay
[5] = Homo sapiens, Flp-In-293, read-out: pIC50 (converted)

## Cc1ccc(C(=O)N2CCC3(CCNCC3)CC2)cc1
[1]
  IC50: 3570 nM
[1]; read-out: pIC50 (converted)
  IC50: 3240 nM
[2]
  IC50: 25300 nM
[2]; read-out: pIC50 (converted)
  IC50: 25100 nM
[3]
  IC50: 1280 nM
[3]; read-out: pIC50 (converted)
  IC50: 1260 nM

## Cc1cccc(C(=O)N2CCC3(CCNCC3)CC2)c1
[1]
  IC50: 560 nM
[1]; read-out: pIC50 (converted)
  IC50: 501 nM
[2]
  IC50: 7560 nM
[2]; read-out: pIC50 (converted)
  IC50: 7410 nM
[3]
  IC50: 195 nM
[3]; read-out: pIC50 (converted)
  IC50: 182 nM

## CC(=O)Nc1cccc(C(=O)N2CCC3(CCNCC3)CC2)c1
[4]; [5]
  IC50: 363 nM
[4]; flp-in-293
  IC50: 360 nM

## O=C(Nc1cccc(C(=O)N2CCC3(CCNCC3)CC2)c1)c1cccs1
[4]; [5]
  IC50: 67.6 nM
[4]; flp-in-293
  IC50: 68 nM
